HTRA1 inhibitor: HTRA1 serine protease inhibitors, primary screen, biochemical, fluorescence polarization, HTS | AID 504803, 2011 | inhibition, % at 5.96 µM | 0.5% of 340,000 active | recombinant HTRA1, FP-rhodamine activity-based probe; in the data active means inhibition above about 36%;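 further: 0% = enzyme with DMSO and 100% = wells lacking enzyme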
Target sequence (Q92743 whole entry, looked up): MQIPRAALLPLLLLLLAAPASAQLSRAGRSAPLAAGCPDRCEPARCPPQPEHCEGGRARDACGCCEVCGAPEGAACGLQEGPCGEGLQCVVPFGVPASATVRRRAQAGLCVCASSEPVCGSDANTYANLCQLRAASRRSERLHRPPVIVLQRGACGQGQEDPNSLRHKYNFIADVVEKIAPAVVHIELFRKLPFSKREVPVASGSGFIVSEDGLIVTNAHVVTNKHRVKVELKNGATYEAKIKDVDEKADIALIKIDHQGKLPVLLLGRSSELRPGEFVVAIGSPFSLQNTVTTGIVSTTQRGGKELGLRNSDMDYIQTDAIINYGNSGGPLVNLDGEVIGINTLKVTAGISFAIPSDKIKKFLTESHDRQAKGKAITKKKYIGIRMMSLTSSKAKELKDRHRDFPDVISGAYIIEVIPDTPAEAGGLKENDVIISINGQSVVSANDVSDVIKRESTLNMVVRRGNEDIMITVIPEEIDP
TCR-CD3 inh: inhibitors of human TCR-CD3 interaction, primary screen, biochemical, fluorescence, TAMRA-labeled TCR probe | inhibition, % at 9.4 µM | T-cell receptor (TCR) | 0.37% of 360,000 active;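 further: recombinant mutant TCR 2C K166C tagged with TAMRA read by polarization; 0% = receptor in buffer alone and 100% = receptor with positive control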
mABHD4 FP: ABHD4 inhibitors, primary screen, biochemical, fluorescence polarization, mouse. 0.54% of 370,000 active. (Lyso)-N-acylphosphatidylethanolamine lipase (Mus musculus), Q8VD66. purified mABHD4, FP-Rh probe fluorescence polarization. inhibition, % at 8.92 µM. AID 720543, 2013;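 active means inhibition exceeding the mean over every tested compound plus 3 SD, cut at about 30% in these data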;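 further: 0% = plate median of compound wells and 100% = S159A mutant with DMSO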
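System: mouse ABHD4 enzyme, wild type / Medium: HEPES pH 7.0, NaCl, Pluronic buffer / Reagent: FP-Rh activity-based fluorescent probe / Control set: S159A mutant high control, sample median low control / Detection: fluorescence polarization with parallel and perpendicular emission, 525/598 nm / Schedule: 45 min + 60 min at 25 °C / Compound dosing: 8.92 µM, single dose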
PRMT1 inh: PRMT1 methyltransferase inhibitors, primary screen, biochemical, fluorescence polarization | recombinant PRMT1, activity-based probe fluorescence polarization | inhibition, % at 2.79 µM | 1.3% of 370,000 active;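 active means inhibition above about 21% made by adding two undisclosed values, limit read from the data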
SIAE primary: human SIAE inhibitors, primary screen, biochemical, fluorescence polarization, FP-Rh probe, 1536-well HTS | AID 1053197, 2014 | inhibition, % at 9.66 µM | 0.69% of 370,000 active | SIAE FP-Rh probe binding | Sialate O-acetylesterase (Homo sapiens), Q9HAT2;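 active means inhibition above a cutoff: mean of compounds within the control limits plus 3 SD of those, cut at about 17% in these data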;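 further: 0% = plate median of compound wells and 100% = probe without SIAE protein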
BSA TAMRA ctr: compounds interfering with TAMRA-BSA probe, counter-screen for TCR-CD3 interaction inhibitor project, biochemical, fluorescence, TAMRA-labeled BSA. shares compounds with TCR-CD3 inh. inhibition, % at 9.4 µM. TAMRA-labeled BSA probe fluorescence counterscreen. 10% of 1,200 active; in the data active means inhibition above about 23%;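 further: 0% = buffer low control and 100% = reference high control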
TCR-CD3 conf: TCR-CD3 interaction inhibitors, retest, confirmation, biochemical, fluorescence, TAMRA-labeled TCR probe; shares compounds with TCR-CD3 inh; TAMRA-labeled TCR probe fluorescence binding assay; inhibition, % at 9.4 µM; 48% of 1,200 active; AID 652036, 2013
An asterisk follows results filed as active; · = no result shown. Compounds with a hit are over-represented: about 2.6% of the library has one in this group of screens. Unless noted, no stated cut-off is given here; in the data, active means inhibition above about 19%; inactive means the rest.

SMILES	HTRA1 inhibitor	TCR-CD3 inh	mABHD4 FP	PRMT1 inh	SIAE primary	BSA TAMRA ctr	TCR-CD3 conf
CCOC(=O)C1CCN(CC(O)COCc2cccs2)CC1 (stereo not given)	0	23*	2	-2	-1	-1	-3
COC(=O)C1=C(C)N(Cc2ccc(Br)cc2)C(=S)NC1c1ccc(OC)cc1 (stereo not given)	·	-2	-10	-2	-7	·	·
COc1ccc(C(=O)NNC(=S)NC(=O)c2cccnc2)cc1	-2	38*	8	-2	8	1	37*
COc1ccc(CC(=O)NNC(=S)NC(=O)c2cccnc2)cc1	5	26*	5	6	2	-3	17
C[C@H](CO)N1C[C@H](C)[C@@H](CN(C)C(=O)Nc2ccc(C(F)(F)F)cc2)Oc2ccc(NC(=O)Nc3ccc(C(F)(F)F)cc3)cc2C1=O	-165	76*	-157	2	-110	25*	48*
COc1cc(OC)c2c(c1O)OC(c1ccccc1)CC2=O (stereo not given)	25	39*	7	-6	4	-6	19*
C=CCn1c(SCC(=O)NCc2ccco2)nnc1C1CCCCC1	4	20*	-6	-4	-1	3	-1
C[C@@H]1CN([C@H](C)CO)C(=O)c2cc(NC(=O)Nc3cccc4ccccc34)ccc2O[C@H]1CN(C)Cc1ccc(C(F)(F)F)cc1	-51	25*	-25	-3	-66	-2	4
CCOC(=O)[C@]12CCCCC/C=C\1N(Cc1ccc(OC)cc1)C(=O)[C@H]2CC(=O)NCc1cccc2ccccc12	·	·	-7	-1	-4	·	·
CCOC(=O)[C@]12CCCC3=C1N(CCC3)C(=O)[C@@H](CC(=O)NCCCCc1ccccc1)C2	·	·	5	-3	6	·	·
O=C1CC(c2ccc3ccccc3c2)N=C2N(Cc3ccc4c(c3)OCO4)C/C(=C/c3ccccc3)N12 (stereo not given)	·	·	-16	0	-2	·	·
COC(=O)[C@H]1C[C@@]2(c3ccccc3)c3ccccc3N(S(=O)(=O)c3ccccc3)[C@H]2N1	·	·	-5	1	-3	·	·
O=C(NNC(=O)C1CCN(S(=O)(=O)c2ccccc2C(F)(F)F)CC1)c1ccccc1O	11	31*	6	-2	9	-7	23*
N#Cc1c(-c2ccccc2)c(-c2ccccc2)nn(CC(=O)NNC(=O)Nc2ccc(Cl)c(Cl)c2)c1=O	-92	30*	-137	-3	-181	20	45*
CCc1cc([N+](=O)[O-])cc(CC)c1N	-4	5	-5	-1	-2	·	·
CCOC(=O)[C@]12CCCC3=C1N(CCC3)C(=O)[C@@H](CC(=O)N1CCCCC1)C2	·	·	-3	-2	-4	·	·
Cc1cc(C(=O)C(C)OC(=O)c2ccc(NC(=O)CC#N)cc2)c(C)n1-c1ccc(OC(F)F)cc1 (stereo not given)	-61	24*	-46	0	-59	5	18
O=C(O)c1ccc(NC(=O)c2ccc3c(c2)C(=O)N(c2ccccc2)C3=O)cc1	4	1	6	2	-16	·	·
Cc1cc(/C=C2\SC(=S)NC2=O)c(C)n1-c1ccccc1	·	6	8	-3	-8	·	·
NC(=O)[C@@H]1CC2(CC(c3cccc(NC(=O)CC(c4ccccc4)c4ccccc4)c3)=NO2)CN1C(=O)c1ccc(Cl)cc1 (stereo not given in full)	-109	35*	-76	-1	-69	8	20*
O=C(NC1CCCC1)C1(C(=O)C2CC2)CC(c2ccccn2)=NO1 (stereo not given)	·	·	3	-1	3	·	·
O=C(NNC(=O)C1CCN(S(=O)(=O)c2c(Cl)cccc2Cl)CC1)c1ccccc1O	15	31*	8	1	6	-11	27*
Cc1cccc(NC(=O)CSc2ncnc3sc4c(c23)CCCC4)c1	·	·	-4	-8	-1	·	·
C=Cc1c(C)c2cc3[nH]c(cc4nc(cc5nc(cc1[nH]2)C(C)=C5CCC(=O)O)C(CCC(=O)O)=C4C)c(C)c3C=C	69*	37*	70*	27*	75*	-9	19*
O=C(O)c1ccc(COc2ccc3ccccc3c2)o1	1	-2	-1	-4	-1	·	·
SMILES	HTRA1 inhibitor	TCR-CD3 inh	mABHD4 FP	PRMT1 inh	SIAE primary	BSA TAMRA ctr	TCR-CD3 conf
C/C(Cn1cnc([N+](=O)[O-])n1)=N\NC(=O)c1ccc(O)cc1O	4	19*	1	-3	3	-3	3
Cc1cc(S(=O)(=O)Nc2c(NC3CCCCC3)c3ccccc3oc2=O)ccc1F	-14	19*	-3	-1	10	4	3
COC(=O)[C@]12C[C@H](CC(=O)N3CCC(c4ccccc4)CC3)C(=O)N(Cc3cccc4ccccc34)C1=C[C@H](C(C)(C)C)O[C@@H]2C	·	·	-2	-5	0	·	·
CCc1ccc(NC(=O)NNC(=O)c2ccc3ccccc3c2O)cc1	11	22*	6	4	15	6	29*
COc1ccc(-n2c(COc3ccc(C)cc3)nnc2SCC(=O)O)cc1	-1	31*	17	0	-3	13	7
CCCNC(=O)C(Cc1ccccc1)NC(=O)c1ccc(C(F)(F)F)cc1 (stereo not given)	-3	22*	5	-1	-2	-2	4
C=CCn1c(SCC(=O)Nc2ccc(CCCC)cc2)nnc1-c1ccc(Cl)cc1	·	·	0	6	0	·	·
COc1ccc(-c2cnnn2-c2ccc(NC(=O)c3ccc(S(=O)(=O)N4CCCCC4)cc3)cc2)cc1	-64	24*	-60	3	-82	29*	39*
CCOC(=O)N1CCC(NC(=O)CCN2C(=O)C3C4C=CC(C4)C3C2=O)CC1 (stereo not given)	-2	-2	1	-3	5	·	·
COC(=O)C1CCCN(C(=O)C2CCN(S(=O)(=O)c3ccccc3[N+](=O)[O-])CC2)C1 (stereo not given)	·	·	2	0	-7	·	·
C=CCn1c(=NC(=O)c2ccc(S(=O)(=O)N3CCc4ccccc4C3)cc2)sc2cc(S(N)(=O)=O)ccc21	-78	31*	-38	1	-61	13	31*
CCC/C(=C1/c2ccccc2C(=O)N1c1ccccc1)c1c(C)noc1C	·	4	7	-1	8	·	·
O=[N+]([O-])C1=CC=C2C(=NC3(CCCCC3)N2O)C1=NC1CCCCC1	10	56*	8	6	1	1	-3
CC(C)CNC(=O)CC1Oc2ccccc2NC1=O (stereo not given)	·	·	3	4	-1	·	·
O=C1N(CCCO)CCC12CCC(c1ccccc1)CC2 (stereo not given)	·	·	-1	-2	-2	·	·
